Measured values gathered from unrelated publications.
Compare with care: the assays were run in different laboratories. In brackets after ≈: the same amount, converted by molar mass.

SMILES | target or system | assay | test system | setting | measurement | value
[NH2][Pt]([NH2])([Cl])[Cl] | HCC4006 | cell growth or viability, MTT | – | 48 h | IC50 | 182 µM
C=CCCCNc1c2c([nH]c(=O)c1C(=O)OCC)CCC2 | Human immunodeficiency virus 1 | viral replication, inhibitor | IIIB | 72 h | EC50 | 45.4 µM
O=[N+]([O-])c1cn2c(n1)OC[C@@H](OCc1ccc(OC(F)(F)F)cc1)C2 | Mycobacterium marinum | microbial growth | – | – | MIC90 | 50 µM (≈ 18 µg/mL)
CCOC(=O)c1c(N(CC)CC)c2c([nH]c1=O)CCC2 | Human immunodeficiency virus 1 | viral replication, inhibitor | IIIB | 72 h | EC50 | 79.3 µM
Cc1nc(Nc2ncc(C(=O)Nc3c(C)cccc3Cl)s2)cc(N2CC[C@H](O)C2)n1 | SU-DHL-5 | cell growth or viability, ATP luminescence | – | 10 µM, 72 h | inhibition | 98%
CC(=O)ON=C1C=CC(=C(C#N)c2ccccc2)C=C1 | HDF-1 | cell growth or viability, MTT | – | 48 h | IC50 | 24.9 mg/L
NNC(=O)c1ccncc1 | Mycobacterium marinum | microbial growth | – | – | MIC90 | 40 µM (≈ 5.49 µg/mL)
O=c1[nH]ncc(NN=Cc2cn(-c3ccccc3)nc2-c2ccccc2)c1Cl | CCRF-CEM | cell growth or viability | – | 48 h | CC50 | 4.78 µM
CC(C)(C#Cc1ccc(-c2ccc(Cl)c3c(NS(C)(=O)=O)nn(CC(F)(F)F)c23)c([C@H](CC2CC2)NC(=O)Cn2nc(C(F)(F)F)c3c2C(F)(F)[C@@H]2C[C@H]32)n1)S(C)(=O)=O | Human immunodeficiency virus 1 | viral replication, inhibitor | – | – | EC50 | 0.0009 µM
CCOC(=O)c1c(NCCCCN)c2c([nH]c1=O)CCC2 | Human immunodeficiency virus 1 | viral replication, inhibitor | IIIB | 72 h | EC50 | > 100 µM
CC(C)(C#Cc1ccc(-c2ccc(Cl)c3c(NS(C)(=O)=O)nn(CC(F)(F)F)c23)c([C@H](CC2CCCCC2)NC(=O)Cn2nc(C(F)(F)F)c3c2C(F)(F)[C@H]2C[C@@H]32)n1)S(C)(=O)=O | Human immunodeficiency virus 1 | viral replication, inhibitor | – | – | EC50 | 0.0007 µM
CCOC(=O)c1c(NCCC(C)C)c2c([nH]c1=O)CCC2 | Human immunodeficiency virus 1 | viral replication, inhibitor | IIIB | 72 h | EC50 | 9.09 µM
CC(C)(C#Cc1ccc(-c2ccc(Cl)c3c(NS(C)(=O)=O)nn(CC(F)(F)F)c23)c([C@H](CC2CCCC2)NC(=O)Cn2nc(C(F)(F)F)c3c2C(F)(F)[C@@H]2C[C@H]32)n1)S(C)(=O)=O | Human immunodeficiency virus 1 | viral replication, inhibitor | – | – | EC50 | 7.3e-05 µM
Cc1ccc(-c2nn(-c3ccccc3)cc2C=Nc2c(N)nc(S)nc2O)cc1 | CCRF-CEM | cell growth or viability | – | 48 h | CC50 | < 20 µM
